# Legend:
# Rattus norvegicus [1] = assay: Hypotensive response (diastolic blood pressure) was determined at 30 minutes for a dose 10 mg/kg administered and 1 mL of corn oil in rat; type: functional, Artery
# In short: (§1)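 Male Sprague–Dawley rats (250-350 g), femoral artery cannulated under sodium pentobarbital (35 mg/kg ip), restrained supine. Heparin–saline injected into the cannula before recording. Single oral gavage dose in corn oil. Systolic and diastolic pressure taken 30 min after dosing, given as mean (±SE) percent decrease from base line, base line being pressure of animals given 1 mL corn oil.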
# Rattus norvegicus [2] = assay: Hypotensive response (systolic blood pressure) was determined at 30 minutes for a dose of 10 mg/kg administered and 1 mL of corn oil in rat; type: functional, Artery; in short: as §1
# Rattus norvegicus [3] = assay: Hypotensive response for decrease in blood pressure was determined for a dose 1 mg/kg of in rat; type: functional
# In short: (§2)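 Male Sprague–Dawley rats (250-350 g), femoral artery cannulated under sodium pentobarbital (35 mg/kg ip); pressure recorded by transducer after recovery from anesthesia. Oral gavage in under 1 mL corn oil, doses 1-90 mg/kg; vehicle controls got 1 mL corn oil. Recorded continuously for 30 min, then at intervals. Result is mean (±SE) percent decrease in […] from post-anesthesia base line over the first hour.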
# Rattus norvegicus [4] = assay: Hypotensive response for decrease in blood pressure was determined for a dose 25 mg/kg of in rat; type: functional; in short: as §2
# Rattus norvegicus [5] = assay: Hypotensive response for decrease in blood pressure was determined for a dose 3 mg/kg of in rat; type: functional; in short: as §2
# Rattus norvegicus [6] = assay: Hypotensive response for decrease in blood pressure was determined for a dose 45 mg/kg of in rat; type: functional; in short: as §2
# Rattus norvegicus [7] = assay: Hypotensive response for decrease in blood pressure was determined for a dose 90 mg/kg of in rat; type: functional; in short: as §2
# Rattus norvegicus [8] = assay: Hypotensive response for decrease in blood pressure was determined for a dose 0 mg/kg + 1 mL corn oil in rat; type: functional; in short: as §2
# Rattus norvegicus [9] = assay: Hypotensive response for decrease in blood pressure was determined for a dose 10 mg/kg of in rat; type: functional; in short: as §2
# Rattus norvegicus [10] = assay: Hypotensive response for decrease in blood pressure was determined for a dose 15 mg/kg of in rat; type: functional; in short: as §2
smiles,measurement,setting,value
COc1ccc(-[n+]2noc([O-])n2)cc1,Decrease in blood pressure,Rattus norvegicus [1],20%
same,Decrease in blood pressure,Rattus norvegicus [2],22.2%
[O-]c1n[n+](-c2ccccc2)no1,Decrease in blood pressure,Rattus norvegicus [1],52.3%
same,Decrease in blood pressure,Rattus norvegicus [2],51.7%
[O-]c1n[n+](-c2ccc(Cl)c(Cl)c2)no1,Decrease in blood pressure,Rattus norvegicus [1],30.9%
same,Decrease in blood pressure,Rattus norvegicus [2],31.7%
[O-]c1n[n+](-c2c(Cl)cccc2Cl)no1,Decrease in blood pressure,Rattus norvegicus [1],8.3%
same,Decrease in blood pressure,Rattus norvegicus [2],11.5%
Cc1ccc(-[n+]2noc([O-])n2)cc1,Decrease in blood pressure,Rattus norvegicus [3],13.9%
same,Decrease in blood pressure,Rattus norvegicus [4],48.1%
same,Decrease in blood pressure,Rattus norvegicus [5],23.5%
same,Decrease in blood pressure,Rattus norvegicus [6],53%
same,Decrease in blood pressure,Rattus norvegicus [7],75.3%
same,Decrease in blood pressure,Rattus norvegicus [1],27.5%
same,Decrease in blood pressure,Rattus norvegicus [2],28.5%
same,Decrease in blood pressure,Rattus norvegicus [8],0%
same,Decrease in blood pressure,Rattus norvegicus [9],28%
same,Decrease in blood pressure,Rattus norvegicus [10],37.6%
[O-]c1n[n+](-c2ccc(Cl)cc2)no1,Decrease in blood pressure,Rattus norvegicus [1],47.9%
same,Decrease in blood pressure,Rattus norvegicus [2],47%
O=[N+]([O-])c1ccc(-[n+]2noc([O-])n2)cc1,Decrease in blood pressure,Rattus norvegicus [1],23.8%
same,Decrease in blood pressure,Rattus norvegicus [2],24.8%
